Test results reported in ChEMBL document CHEMBL2157965, “Structure-based design of potent Bcl-2/Bcl-xL inhibitors with strong in vivo antitumor activity” (J Med Chem, 2012).
Activity calls are given as the source filed them. No cut-off for these calls is given here.

Legend:
[1] = Antitumor activity against human NCI-H146 cells xenografted in SCID mouse assessed as tumor size at 25 mg/kg, iv administered 5 days a week for 2 weeks measured on day 92 ( Rvb = 800 mm3); assay type: functional
In short: (§1)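 SCID mice received 5 × 10^6 H146 cells with matrigel, injected subcutaneously on the dorsal side, one tumor per mouse. At 40–110 mm3 (mean 70 mm3), mice were randomized, 8 per group. Dosing was 25 mg/kg i.v. daily, 5 days/week for 2 weeks, versus vehicle. Tumor size and body weight were measured 3×/week during treatment and 2×/week afterwards.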

NCI-H146 [2] = experiment: Induction of apoptosis in human NCI-H146 cells xenografted in SCID mouse assessed as PARP cleavage at 25 mg/kg, iv up to 24 hrs by Western blot analysis; assay type: functional, organism-based; set-up: dose 25 mg/kg
In short: (§2)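 SCID mice bearing subcutaneous H146 tumors (about 100 mm3) received a single i.v. dose of 25 mg/kg or vehicle. Tumors were collected at 3, 6 and 24 h. Western blot of tumor tissue assessed PARP and caspase-3 and their cleaved forms, with GAPDH as loading control.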

NCI-H146 [3] = experiment: Induction of apoptosis in human NCI-H146 cells assessed as increase in cytochrome c release after 2 hrs; assay type: functional, cell-based
[4] = Inhibition of human N-terminal His6-tagged Bcl2 isoform 2 expressed in Escherichia coli BL21(DE3) assessed as inhibition of Fluorescein-labeled BIM binding after 1 to 2 hrs by fluorescence polarization assay
NCI-H146 [5] = experiment: Antitumor activity against human NCI-H146 cells xenografted in SCID mouse assessed as tumor regression at 25 mg/kg, iv administered 5 days a week for 2 weeks relative to vehicle-treated control; assay type: functional, organism-based; set-up: dose 25 mg/kg; in short: as §1
NCI-H146 [6] = experiment: Induction of apoptosis in human NCI-H146 cells xenografted in SCID mouse assessed as PARP cleavage at 25 mg/kg, iv at 3 hrs by Western blot analysis; assay type: functional, organism-based; set-up: dose 25 mg/kg; in short: as §2
Bcl-2-like protein 1 = Bcl-2-like protein 1 (Homo sapiens, UniProt Q07817); experiment: Inhibition of human N-terminal His8-tagged Bcl-XL expressed in Escherichia coli BL21(DE3) assessed as inhibition of Fluorescein-labeled BAK binding after 1 to 2 hrs by fluorescence polarization assay
Mus musculus [7] = experiment: Toxicity in SCID mouse xenografted with human NCI-H146 cells assessed as weight loss at 25 mg/kg, iv administered 5 days a week for 2 weeks; assay type: organism-based; set-up: dose 25 mg/kg, route intravenous; details: in vivo; in short: as §1
NCI-H146 [8] = experiment: Induction of apoptosis in human NCI-H146 cells assessed as increase in cytochrome c release at 30 nM after 2 hrs; assay type: functional, cell-based
[9] = target: Induced myeloid leukemia cell differentiation protein Mcl-1 (Homo sapiens, UniProt Q07820); experiment: Inhibition of human N-terminal His8-tagged Mcl1 expressed in Escherichia coli BL21(DE3) assessed as inhibition of Fluorescein-labeled BID binding after 1 to 2 hrs by fluorescence polarization assay
NCI-H146 [10] = experiment: Induction of apoptosis in human NCI-H146 cells assessed as PARP cleavage after 2 hrs by Western blot analysis; assay type: functional, cell-based
NCI-H146 [11] = experiment: Induction of apoptosis in human NCI-H146 cells xenografted in SCID mouse assessed as caspase3 activation at 25 mg/kg, iv at 3 hrs by Western blot analysis; assay type: functional, organism-based; set-up: dose 25 mg/kg; in short: as §2
NCI-H146 [12] = experiment: Induction of apoptosis in human NCI-H146 cells assessed as PARP cleavage after 24 hrs by Western blot analysis; assay type: functional, cell-based
In short: (§3)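 H146 cells were treated for 24 h at a range of concentrations. Lysates were probed by Western blot with rabbit antibodies to PARP and caspase-3, detecting the cleaved forms. GAPDH served as loading control.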

NCI-H146 [13] = experiment: Induction of cell death in human NCI-H146 cells at 10 nM after 24 hrs by trypan blue assay; assay type: functional, cell-based
In short: (§4)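 H146 cells were treated for 24 h across a range of concentrations. Cell death was scored by trypan blue assay.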

NCI-H146 [14] = experiment: Induction of apoptosis in human NCI-H146 cells assessed as PARP cleavage at 30 nM after 2 hrs by Western blot analysis; assay type: functional, cell-based
NCI-H1417 = experiment: Antiproliferative activity against human NCI-H1417 cells after 4 days by WST8 assay; assay type: functional, cell-based; details: NCI-H1417, 96 h
In short: (§5)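 Growth inhibition was measured as described previously. IC50 values come from growth curves.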

[15] = Antiproliferative activity against human NCI-H146 cells after 4 days by WST8 assay; assay type: functional, cell-based; details: NCI-H146, 96 h; in short: as §5
NCI-H146 [16] = experiment: Antitumor activity against human NCI-H146 cells xenografted in SCID mouse assessed as tumor growth inhibition at 25 mg/kg, iv administered 5 days a week for 2 weeks relative to vehicle-treated control; assay type: functional, organism-based; set-up: dose 25 mg/kg; in short: as §1
NCI-H146 [17] = experiment: Induction of apoptosis in human NCI-H146 cells assessed as caspase3 activation after 24 hrs by Western blot analysis; assay type: functional, cell-based; in short: as §3
NCI-H146 [18] = experiment: Induction of apoptosis in human NCI-H146 cells xenografted in SCID mouse assessed as caspase3 activation at 25 mg/kg, iv up to 24 hrs by Western blot analysis; assay type: functional, organism-based; set-up: dose 25 mg/kg; in short: as §2
NCI-H146 [19] = experiment: Induction of cell death in human NCI-H146 cells after 24 hrs by trypan blue assay; assay type: functional, cell-based; in short: as §4
Mus musculus [20] = experiment: Toxicity in SCID mouse assessed as weight loss at 25 mg/kg, iv administered 5 days a week for 2 weeks; assay type: organism-based; set-up: dose 25 mg/kg, route intravenous; details: in vivo
NCI-H1963 = experiment: Antiproliferative activity against human NCI-H1963 cells after 4 days by WST8 assay; assay type: functional, cell-based; details: NCI-H1963, 96 h; in short: as §5

Bcl-2-like protein 1, sequence (Q07817 whole entry): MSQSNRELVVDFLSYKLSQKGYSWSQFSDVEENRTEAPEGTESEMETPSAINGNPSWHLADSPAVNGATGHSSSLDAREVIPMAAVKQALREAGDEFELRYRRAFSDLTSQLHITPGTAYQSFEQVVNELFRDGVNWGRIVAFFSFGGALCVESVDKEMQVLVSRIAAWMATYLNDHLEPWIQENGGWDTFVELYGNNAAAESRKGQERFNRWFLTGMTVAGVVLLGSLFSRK
Induced myeloid leukemia cell differentiation protein Mcl-1, sequence (Q07820 whole entry): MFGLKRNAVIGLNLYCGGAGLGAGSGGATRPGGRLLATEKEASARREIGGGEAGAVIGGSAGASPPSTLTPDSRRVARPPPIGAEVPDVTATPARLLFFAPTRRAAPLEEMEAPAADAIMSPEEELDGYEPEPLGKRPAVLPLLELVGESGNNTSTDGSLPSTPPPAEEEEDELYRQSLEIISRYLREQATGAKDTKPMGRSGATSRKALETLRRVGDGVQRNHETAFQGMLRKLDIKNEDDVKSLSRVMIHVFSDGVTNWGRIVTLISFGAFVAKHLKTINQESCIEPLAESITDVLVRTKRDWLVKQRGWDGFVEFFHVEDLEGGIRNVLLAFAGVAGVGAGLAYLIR

In the case of `CCn1c(C)c(C(=O)O)c(-c2cccc(N3CCN(c4ccc(NS(=O)(=O)c5ccc(N[C@H](CCN(C)C)CSc6ccccc6)c([N+](=O)[O-])c5)cc4)CC3)c2)c1-c1ccc(Cl)cc1`, the Activity [1] is reported as 200 mm3, the Activity (NCI-H146 [2]) is reported as “Active” and the Activity (NCI-H146 [3]) is reported as “Dose-dependent effect”. The IC50 [4] was 2 nM, the Ki [4] was < 0.6 nM and the Activity (NCI-H146 [5]) was “Active”. For the same compound, the Activity (NCI-H146 [6]) was “Active”, the IC50 (Bcl-2-like protein 1) was 6.6 nM and the Ki (Bcl-2-like protein 1) was < 1 nM. For the same compound, the Activity (Mus musculus [7]) was < 10%, the Activity (NCI-H146 [8]) was “Active” and the IC50 [9] was > 2000 nM. For the same compound, the Activity (NCI-H146 [10]) was “Dose-dependent effect”, the Activity (NCI-H146 [11]) was “Active” and the Activity (NCI-H146 [12]) was “Dose-dependent effect”. The Activity (NCI-H146 [13]) was “Active”, the Activity (NCI-H146 [14]) was “Active” and the IC50 (NCI-H1417) was 17.7 nM. The IC50 [15] was 8.1 nM, the TGI (NCI-H146 [16]) was “Active” and the Activity (NCI-H146 [17]) was “Dose-dependent effect”. For the same compound, the Activity (NCI-H146 [18]) was “Active”, the Activity (NCI-H146 [19]) was “Dose-dependent effect” and the Activity (Mus musculus [20]) was “Non-toxic”. The IC50 (NCI-H1963) was 4.5 nM.
